TAAR1 antag: human TAAR1 antagonism | 360,000 tested, 1.5% active | inhibition, % at 3 µM | Q96RJ0 | CHO RD-HGA16 TAAR1, Fluo-8 calcium fluorescence, antagonist | AID 624466;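 active means inhibition above a per-plate cutoff, the mean inhibition of test compounds on that plate plus 3 SD, cut at about 49% in these data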;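 further: 0% = DMSO plus EC80 beta-PEA response and 100% = DMSO alone without agonist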
Target sequence (Q96RJ0 whole entry, looked up): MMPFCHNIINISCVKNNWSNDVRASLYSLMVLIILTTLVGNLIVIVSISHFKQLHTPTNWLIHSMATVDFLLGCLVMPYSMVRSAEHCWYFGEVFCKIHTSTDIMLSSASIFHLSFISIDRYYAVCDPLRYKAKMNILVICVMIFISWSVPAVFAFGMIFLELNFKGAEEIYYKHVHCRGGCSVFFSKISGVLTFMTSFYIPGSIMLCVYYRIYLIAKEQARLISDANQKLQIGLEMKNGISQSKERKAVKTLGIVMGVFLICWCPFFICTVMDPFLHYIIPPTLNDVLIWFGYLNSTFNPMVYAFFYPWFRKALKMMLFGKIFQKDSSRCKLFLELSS
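Material: CHO RD-HGA16 cells bearing hTAAR1; compound dosing: one-point dosing, 3 µM nominal final; schedule: dye loading 75 min at 37 °C, then 30 min room temperature; measured by: calcium fluorescence with Fluo-8; control set: vehicle and agonist controls; replication: n of 1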
CHRM1 PAM: human CHRM1 positive allosteric modulation; activation, % at 3 µM; P11229; AID 588819; CHO-K1 hM1, Fluo-8 calcium fluorescence, ACh EC20; 0% = ACh EC20, 100% = maximal ACh; 360,000 tested, 0.088% active; in the data active means activation above about 19%, passing the limit was not always enough
M1 ag: agonists of human M1 muscarinic receptor; P11229; CHO-K1 hM1, Fluo-8 calcium fluorescence, agonist mode; 0% DMSO, 100% acetylcholine EC100; activation, % at 3 µM; 360,000 tested, 0.33% active;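 active means activation above the run's mean compound activation plus 3 SD, cut at about 16% in these data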;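 further: peak over basal fluorescence ratio within a 140 s kinetic read after compound addition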
CHRM1 antagonist: blocks human M1 muscarinic receptor; P11229; CHO-K1 hM1, Fluo-8 calcium fluorescence, ACh EC80 antagonist; inhibition, % at 3 µM; 360,000 tested, 1.3% active; AID 588852;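 active means percent inhibition above its own plate's cutoff, namely the mean of that plate's compound wells plus 3 SD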;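 further: peak over basal fluorescence ratio during 140 s after agonist addition; 0% = ACh EC80 plus DMSO and 100% = DMSO alone without agonist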
TAAR1 ag: agonists of human TAAR1; Q96RJ0; CHO RD-HGA16 TAAR1, Fluo-8 calcium fluorescence; vehicle wells 0%, saturating PEA agonist 100%; activation, % at 3 µM; 360,000 tested, 0.99% active;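 active means activation above the mean activation of all test compounds in the run plus 3 SD, cut at about 38% in these data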
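Signal – calcium-sensitive Fluo-8 signal, excitation 470-495, emission 515-575 nm · System – RD-HGA16 (CHO) cells co-expressing Gα16 and hTAAR1 · Incubation – 17-24 h seeding, 75 min 37 °C dye, 30 min RT · Compound dosing – 3 µM single concentration · Repeats – no replicates (n 1)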
* hit, by the source's call; . = not tested or not shown. This is a sample that favours compounds with a hit; in the whole collection about 3.4% have one here.

SMILES | TAAR1 antag | CHRM1 PAM | M1 ag | CHRM1 antagonist | TAAR1 ag
O=C(CCc1nc(-c2ccccc2F)no1)Nc1ccc(Oc2ccccc2)cc1 | 54* | -11 | 0 | 16 | 12
COc1ccc(Cn2c(C)cc(O)cc2=O)cc1 | 9 | . | . | . | 0
CCOC(=O)C1=C(C)N(CC(C)C)C(=O)/C1=C\c1ccc(OCC(=O)Nc2ccccc2)cc1 | 27 | -20 | -4 | 34* | 6
CCOC(=O)c1[nH]c2ccc(F)cc2c1NC(=O)CCN1CCOCC1 | 1 | 6 | -12 | -8 | 0
CCn1cnc2c(Nc3cc(F)cc(F)c3)nc(C#N)nc21 | -6 | 14 | 0 | 7 | 11
CN1CCN(C(=O)c2ccc(COc3ccc(C(C)(C)C)cc3)o2)CC1 | 9 | -21 | -3 | 39* | 18
Cc1[nH]n(-c2ccccc2)c(=O)c1N=Nc1nccs1 | 8 | 4 | 3 | 7 | 42*
O=C(Nc1ccc(Cl)c(Cl)c1)C1=Cc2ccccc2OC1 | 60* | -9 | 0 | 19 | 9
COc1ccccc1C(=O)NCC(=O)N/N=C/c1cc(Br)ccc1OCc1ccccc1 | 49* | -3 | -6 | 7 | 5
COc1ccccc1Cc1c(C2CCCCC2)nc2c(C)cc(Br)cn12 | -3 | . | . | . | -1
O=[N+]([O-])c1ccc(/C=N/Nc2nc(NCc3ccccc3)nc(N3CCOCC3)n2)cc1 | -1 | 1 | -4 | 1 | 2
CN(c1ccc(F)cc1)S(=O)(=O)c1ccc(Cl)c(C(=O)Nc2ccncc2)c1 | 29 | -18 | 0 | 34* | 9
CCc1nc2c(OCC3COc4ccccc4O3)cccn2c1N(C)C(=O)c1ccc(OC)cc1 (stereo unspecified) | -3 | -23 | -9 | 8 | -3
CN(Cc1cccs1)C(=O)C1CC(=O)N(Cc2ccccc2)C1 (stereo unspecified) | 3 | 0 | -4 | 3 | 2
Cc1cc(OCC(=O)Nc2ccncc2)cc(C)c1Cl | 13 | -13 | 2 | 30* | 19
Cc1nnc(SCC(=O)Nc2ccc(S(=O)(=O)N3CCCC3)cc2)n1N | 1 | -21 | -3 | 54* | 8
CC(C)CCN1CCN(Cc2nc(-c3ccccc3)cs2)CC1CCO (stereo unspecified) | 5 | -13 | -16 | -3 | 9
CCOC(=O)c1cc(C#N)c(SC)nc1C | -4 | 9 | -3 | -13 | 0
O=C(COc1ccc2ccccc2c1Br)Nc1ccncc1 | -10 | -6 | 5 | 30* | 11
CC(=O)C1=CCC(c2ccc(C)cc2)N(S(=O)(=O)c2ccc(C)cc2)C1 (stereo unspecified) | -14 | -4 | -4 | -4 | 0
CN(CC1CCCN(CCc2ccccc2F)C1)C(=O)c1cc2ccccc2o1 (stereo unspecified) | -13 | -31 | -9 | 96* | -1
CN1CCN(C(=O)C[C@@H]2C=C[C@H](NS(=O)(=O)c3cccc(F)c3)[C@@H](CO)O2)CC1 | -15 | . | . | . | 1
COc1ccc(/C=N/NC(=O)c2ccc(CN3C(=O)c4cccc5cccc3c45)cc2)cc1O | 29 | 1 | 23* | 0 | 4
CCCCC(=O)N(C)c1c(CC)nc2c(OCc3cc(Cl)cc(Cl)c3)cccn12 | 14 | -19 | -9 | 14 | 4
O=C(c1ccc2c(c1)OCO2)C1CCCN(C2CCN(CCc3ccccc3)CC2)C1 (stereo unspecified) | -2 | -35 | -14 | 74* | 2
COc1ccc(-c2cc3nc(-c4ccccc4)cc(N4CCC(O)CC4)n3n2)cc1 | 49* | -7 | -3 | 10 | 12
Cc1ccc(C(=O)N2CCN(C/C=C/c3ccccc3)CC2)cc1S(=O)(=O)N1CCOCC1 | -11 | -27 | -7 | 73* | 18
CS(=O)(=O)Nc1cccc(NC(=O)c2ccc(-c3ccc(F)c(F)c3)c3ccoc23)c1 | 37 | -6 | -2 | 9 | 4
COC(=O)c1[nH]c2ccc(Br)cc2c1NC(=O)CN1CCN(C2CCCCC2)CC1 | -12 | -4 | -4 | 1 | 8
